From PubChem BioAssay
Compounds with a hit are over-represented: about 3.9% of the library has one in this group of screens.
Jurkat NFkB inh – inhibitors of induced NF-kB luciferase reporter, primary screen, TCR NF-kB activation inhibitor project, cell-based, luminescence, uHTS. Jurkat, PMA/ionomycin-induced NF-kB luciferase reporter. inhibition, % at 4 µM. 330,000 tested, 0.53% active. AID 435003, 2010; in the data active means inhibition above about 50%
697 NFkB inh – inhibitors of PMA/ionomycin-induced NF-kB reporter, 697 cells, primary screen, B-cell NF-kB inhibitor project, cell-based, luminescence, uHTS; 697 B-cell NF-kB luciferase reporter, 16 h; inhibition, % at 4 µM; 330,000 tested, 0.33% active; in the data active means inhibition above about 35%
UPR XBP1 act – activators of adaptive XBP1 UPR arm, primary screen, cell-based, CHO-XBP1 luciferase reporter, luminescence, uHTS | IRE1-XBP1 UPR activation; percent of tunicamycin response, DMSO as zero | activation, % at 20 µM | 330,000 tested, 0.33% active | AID 463104, 2010;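 active means versus positive control, 20 µM dose yields 30% or more activation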;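 further: 100% = tunicamycin at 10 µg/mL and 0% = DMSO only wells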
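Assay system: CHO-XBP1 luciferase reporter cells; Schedule: 6 h treatment, 37 °C; Detection: glow luminescence from Steady-Glo reagent; Benchmarks: high control tunicamycin 10 µg/mL final, low control DMSO vehicle only.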
CHOP inhibitor – inhibitors of CHOP promoter induction, primary screen, cell-based, unfolded protein response, luciferase reporter; CHO-K1 CHOP-promoter luciferase, tunicamycin-induced, 15-18 h; inhibition, % at 10 µM; 220,000 tested, 3.8% active; AID 2732, 2010;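 active means compounds that reduced the stress-induced luciferase reporter signal by more than about 70% of percent inhibition, limit read from the data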;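 further: 0% = tunicamycin plus vehicle and 100% = wells without tunicamycin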
CHOP UPR activ – activators of apoptotic CHOP UPR arm, primary screen, cell-based, CHO-CHOP luciferase reporter, luminescence, uHTS; UPR activation; percent of tunicamycin response over DMSO baseline; activation, % at 10 µM; 330,000 tested, 0.34% active; AID 449763, 2010;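 active means at 10 µM dose, activation of 40% or more, normalized to positive control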;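 further: 100% = tunicamycin at 10 µg/mL and 0% = DMSO alone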
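Test system: CHO CHOP reporter cells. Input: 500 CHO-CHOP cells per well. Medium: F12 with 10% FBS. Technique: luciferase luminescence. Measure: percent activation relative to tunicamycin control. Dosing: 10 µM compound, 0.5% DMSO. Timing: 16-18 h cell attachment, then 6 h compound exposure, 37 °C.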
Gli-Sufu antag – Gli-Sufu pathway antagonists, primary screen, luciferase luminescence, Sufu-KO-LIGHT cells, uHTS. Sufu-KO-LIGHT fibroblasts, Gli luciferase reporter luminescence. inhibition, % at 5 µM. 340,000 tested, 0.74% active. AID 588413, 2011;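 active means inhibition above about 55%, limit read from the data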;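 further: 0% = DMSO-treated cells and 100% = wells with medium but no cells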
Active calls of the source: *; nt = no result given.

SMILES	Jurkat NFkB inh	697 NFkB inh	UPR XBP1 act	CHOP inhibitor	CHOP UPR activ	Gli-Sufu antag
O=c1[nH]c(=S)n(CCC2=CCCCC2)c(O)c1/C=N/Nc1ccccc1	12	14	-4	73*	1	-23
O=c1[nH]c(=S)n(-c2ccccc2F)c(O)c1C=NCCN1CCNCC1	-3	13	-3	nt	-1	-6
CC(O)(CS(=O)(=O)c1cccc(C(F)(F)F)c1)C(=O)Nc1cccc(C(F)(F)F)c1 (centres undefined)	3	15	-1	72*	-2	3
C/C1=C\[C@@H](C)C/C=C/[C@H]2[C@@H]3O[C@]3(C)[C@@H](C)[C@H]3[C@H](Cc4c[nH]c5ccccc45)NC(=O)[C@]32C(=O)/C=C/C(=O)[C@@H]1O	12	8	-8	105*	-9	29
O=c1[nH]c(=S)n(CCC2=CCCCC2)c(O)c1C=NC1CCN(Cc2ccccc2)CC1	46	14	1	81*	3	4
Cc1ccc(S(=O)(=O)N[C@@H](CCCCN)C(=O)CCl)cc1	-5	-4	-7	9	-2	-1
Cc1ccc(C)c(CN2CCC(n3nnc4cc(F)ccc43)CC2)c1	12	4	-7	75*	-1	5
CCOC(=O)C(O)(c1ccc(NC(=S)NC(=O)c2ccc(Cl)cc2Cl)c(C)c1)C(F)(F)F (centres undefined)	11	-31	0	70*	3	20
CCC(=Nc1ccc2c(c1)CCC2)c1c(O)n(C2CCCCC2)c(=O)[nH]c1=O	-4	-2	0	76*	4	-6
O=c1[nH]c(Cl)ccc1CN1CCOCC1	5	20	-2	nt	-1	-2
Cc1nccn1Cc1ccc(Cl)nc1	12	11	-1	50	0	2
CCCCn1c(N)c(C(=O)NCc2cccs2)c2nc3ccccc3nc21	1	0	-2	92*	-1	9
CC(C)CC(=O)NC(Oc1ccc(Cl)cc1)C(Cl)(Cl)Cl (centres undefined)	7	5	-2	72*	0	0
CC1=CC2OC3CC4OC(=O)C=CC=CC(C(C)O)OCC(O)C(C)CC(=O)OCC2(CC1O)C4(C)C31CO1 (centres undefined)	nt	nt	nt	nt	nt	90*
Cc1ccc(Cn2nnnc2CN2CCC(n3nnc4cc(C(F)(F)F)ccc43)CC2)cc1	-5	-15	2	56	1	-1
CCOc1c(Cl)cc(CNCCc2c[nH]c3ccccc23)cc1OC	2	10	2	11	-2	3
CCC(C)C1N=C(c2ccccc2)c2cc(Cl)ccc2N(CC(=O)NCc2ccco2)C1=O (centres undefined)	1	7	2	88*	-1	nt
COc1ccccc1-n1c(O)c(/C=N/NC(=S)Nc2ccccc2)c(=O)[nH]c1=S	6	3	-1	2	3	3
CC(=O)C1CCC2(O)C3CCC4=CC(=O)CCC4(C)C3CCC12C (centres undefined)	nt	nt	nt	nt	nt	2
CCc1c(C(=O)OC)ncc2[nH]c3cc(OC)c(OC)cc3c12	nt	nt	nt	4	nt	nt
CC(C)[C@H]1C(=O)O[C@H](C(C)C)C(=O)N(C)[C@@H](C(C)C)C(=O)O[C@H](C(C)C)C(=O)N(C)[C@@H](C(C)C)C(=O)O[C@H](C(C)C)C(=O)N1C	10	-32	5	93*	23	84*
CCCCCCn1c(N)c(C(=O)NCCN2CCOCC2)c2nc3ccccc3nc21	6	7	4	86*	-2	-9
COC(=O)C1=C(c2ccc(OC)c(OC)c2)C[C@@H]2CC[C@H]1N2C(=O)N1CCc2cc(OC)c(OC)cc2C1	-9	16	-3	nt	2	-12
CN(CC(=O)Nc1ccccc1-c1ccccc1)C1CCCCC1	-10	-4	-4	83*	-2	8
Cc1cc(/C=C2\C(=O)NC(=O)N(c3ccc(Cl)cc3)C2=O)c(C)n1-c1cccc(C(=O)O)c1	-1	-4	-4	nt	1	4
CCc1ccc(N2C(=O)NC(=O)/C(=C/c3cccn3CCOc3ccc(C(C)CC)cc3)C2=O)cc1 (centres undefined)	2	-52	22	86*	23	-29
CCOC(=O)C(O)(c1ccc(NC(=S)NC(=O)c2ccc(Cl)cc2Cl)cc1)C(F)(F)F (centres undefined)	10	-47	0	53	1	3
Fc1ccc2c(c1)nnn2C1CCN(Cc2c(Cl)cccc2Cl)CC1	10	0	-3	40	-3	10
